# Test results: ChEMBL document CHEMBL3608299, “Identification of N-acylhydrazone derivatives as novel lactate dehydrogenase A inhibitors” (Eur J Med Chem, 2015)
# Active and inactive are the calls of the source. The rule behind the calls is not given here.
# Key:
# Raji [1] = assay: Antiproliferative activity against human Raji cells after 24 hrs by Trypan blue exclusion method; type: functional, cell-based
# Procedure, shortened: (§1)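 Raji Burkitt's lymphoma cells (MYC-overexpressing) were used for lactic acid production and cell proliferation. All points were run in triplicate and reported as mean ± standard deviation.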
# [2] = biological target: T1, L-lactate dehydrogenase A chain (Homo sapiens, UniProt P00338); assay: Inhibition of lactate dehydrogenase-A in human Raji cells assessed as reduction of intracellular lactate level after 3 hrs; type: cell-based; procedure, shortened: as §1
# [3] = biological target: T1, L-lactate dehydrogenase A chain; assay: Inhibition of human liver purified lactate dehydrogenase-A using pyruvate as substrate assessed as NADH oxidation for 3 mins by fluorimetric method
# Procedure, shortened: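 Purified human LDH-A was run in a fluorimetric assay. Values were obtained from triplicate points and given as mean ± standard deviation.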
# Raji [4] = assay: Potentiation of sunitinib-induced cytotoxicity against human Raji cells assessed as combination index at 40 uM after 24 hrs by Trypan blue exclusion method relative to control; type: functional
# Procedure, shortened: (§2)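 Each chemotherapeutic agent was first titrated on Raji cells to its lowest dose giving a statistically significant viability effect at 24 h. That dose was then combined with a fixed concentration of the test agent, and a combination index was calculated, where 0.8–1.2 indicates additivity. Experiments were repeated twice.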
# Raji [5] = assay: Antiproliferative activity against human Raji cells at 40 uM after 24 hrs by Trypan blue exclusion method; type: functional
# [6] = biological target: T1, L-lactate dehydrogenase A chain; assay: Inhibition of lactate dehydrogenase-A in human Raji cells assessed as reduction of intracellular lactate level at 40 uM after 3 hrs; type: cell-based
# Raji [7] = assay: Potentiation of cisplatin-induced cytotoxicity against human Raji cells assessed as combination index at 40 uM after 24 hrs by Trypan blue exclusion method relative to control; type: functional; procedure, shortened: as §2
# [8] = biological target: T1, L-lactate dehydrogenase A chain; assay: Inhibition of human liver purified lactate dehydrogenase-A using NADH as substrate assessed as disappearance of NADH fluorescence
# Procedure, shortened: (§3)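 Purified human LDH-A enzymatic assays were run. Inhibition constants (Ki) were calculated separately versus pyruvate and versus NADH as the varied substrate.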
# [9] = biological target: T1, L-lactate dehydrogenase A chain; assay: Inhibition of human liver purified lactate dehydrogenase-A using pyruvate as substrate assessed as disappearance of NADH fluorescence; procedure, shortened: as §3
# Raji [10] = assay: Potentiation of daunomycin-induced cytotoxicity against human Raji cells assessed as combination index at 40 uM after 24 hrs by Trypan blue exclusion method relative to control; type: functional; procedure, shortened: as §2
# Raji [11] = assay: Induction of apoptosis in human Raji cells assessed as increase of BCL2 protein expression at 40 uM after 18 hrs by Western blotting; type: functional, cell-based
# Procedure, shortened: (§4)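 After 18 h exposure, Raji cell lysates were analysed by Western blot for the mitochondrial apoptosis regulators BAX and BCL2. The fold change was expressed versus untreated control.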
# [12] = biological target: T1, L-lactate dehydrogenase A chain; assay: Inhibition of lactate dehydrogenase-A in human Raji cells assessed as NADH level per 10^6 cells at 40 uM after 18 hrs (reference value: 24 pmol); type: cell-based
# Procedure, shortened: (§5)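 Intracellular NAD+ and NADH were measured in Raji cells after 18 h exposure to assess the redox balance. The shift was evaluated against untreated cells with statistical testing.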
# [13] = biological target: T1, L-lactate dehydrogenase A chain; assay: Inhibition of lactate dehydrogenase-A in human Raji cells assessed as reduction of NAD+ regeneration at 40 uM; type: cell-based; procedure, shortened: as §5
# Raji [14] = assay: Potentiation of etoposide-induced cytotoxicity against human Raji cells assessed as combination index at 40 uM after 24 hrs by Trypan blue exclusion method relative to control; type: functional; procedure, shortened: as §2
# Raji [15] = assay: Cell cycle arrest in human Raji cells assessed as accumulation at G2/M phase at 40 uM after 18 hrs using propidium iodide staining by flow cytometry; type: functional, cell-based
# Procedure, shortened: (§6)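 Raji cells were exposed for 18 h, then stained with propidium iodide. Cell cycle phase distribution (S, G2/M fractions) was measured by flow cytometry and tested for statistical significance against untreated cells.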
# [16] = biological target: T1, L-lactate dehydrogenase A chain; assay: Inhibition of lactate dehydrogenase-A in human Raji cells assessed as NAD level per 10^6 cells at 40 uM after 18 hrs (reference value: 365 pmol); type: cell-based; procedure, shortened: as §5
# Raji [17] = assay: Induction of apoptosis in human Raji cells assessed as increase of BAX protein expression at 40 uM after 18 hrs by Western blotting relative to control; type: functional; procedure, shortened: as §4
# [18] = Cytotoxicity against lymphocytes (unknown origin) assessed as cell viability at 200 uM after 24 hrs by Trypan blue exclusion method; type: cell-based; details: lymphocyte
# Procedure, shortened: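 Viability of normal lymphocytes after treatment was compared with Raji cultures across a concentration range up to 200. Significance was assessed by ANOVA.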
# Raji [19] = assay: Cell cycle arrest in human Raji cells assessed as accumulation at S phase at 40 uM after 18 hrs using propidium iodide staining by flow cytometry; type: functional, cell-based; details: in the assay text read “accumulation at G2/M phase” for “accumulation at S phase”; procedure, shortened: as §6
SMILES,IC50 (Raji [1]),IC50 [2],IC50 [3],also measured
O=C(O)c1cccc(-c2ccc(/C=N/NC(=O)c3cccnc3)o2)c1,> 200 µM,> 200 µM,43 µM,–
O=C(O)c1cccc(-c2ccc(/C=N/NC(=O)c3cccc(CO)c3)o2)c1,> 200 µM,> 200 µM,46 µM,–
COC(=O)c1cccc(-c2ccc(/C=N/NC(=O)c3cccnc3)o2)c1,–,–,> 200 µM,–
COc1cc(C(=O)N/N=C/c2ccc(-c3ccc(C(=O)O)cc3)o2)cc(OC)c1OC,100 µM,134 µM,125 µM,–
COc1cc(C(=O)N/N=C/c2ccc(-c3cccc(C(=O)O)c3)s2)cc(OC)c1OC,95 µM,105 µM,41 µM,–
COc1cc(C(=O)N/N=C/c2cccc(-c3cccc(C(=O)O)c3)n2)cc(OC)c1OC,–,–,> 200 µM,–
N#CCC(=O)N/N=C/c1ccc(-c2cccc(C(=O)O)c2)o1,64 µM,115 µM,48 µM,–
COc1cc(C(=O)N/N=C/c2c[nH]c(-c3cccc(C(=O)O)c3)c2)cc(OC)c1OC,80 µM,> 200 µM,–,–
O=C(O)c1cccc(-c2ccc(/C=N/NC(=O)c3ccc4[nH]ncc4c3)o2)c1,45 µM,> 200 µM,41 µM,–
N#CCC(=O)N/N=C/c1cccc(-c2ccc(C(=O)O)cc2)n1,–,–,> 200 µM,–

# The remaining molecules from weak to strong by IC50 [3], led by results:
IC50 (Raji [1]),IC50 [2],IC50 [3],SMILES,also measured
115 µM,100 µM,38 µM,O=C(O)c1cccc(-c2ccc(/C=N/NC(=O)c3ccc4[nH]ccc4c3)o2)c1,–
38 µM,42 µM,37 µM,COc1cc(C(=O)N/N=C/c2ccc(-c3cccc(C(=O)O)c3)o2)cc(OC)c1OC,CI (Raji [4]): 1.08; inhibition at 40 µM (Raji [5]): 50%; inhibition [6]: 50%; CI (Raji [7]): 1; Ki [8]: 47 µM; Ki [9]: 39 µM; CI (Raji [10]): 0.88; Activity (Raji [11]): inactive; Activity [12]: 26 pmol; inhibition [13]: Active; CI (Raji [14]): 0.86; Activity (Raji [15]): Active; Activity [16]: 351 pmol; fold change (FC) (Raji [17]): 6.7; Activity [18]: Non-toxic; Activity (Raji [19]): Active
–,> 200 µM,37 µM,N#CCC(=O)N/N=C/c1ccc(-c2ccc(C(=O)O)cc2)o1,–
48 µM,52 µM,32 µM,COc1cc(C(=O)N/N=C/c2cc(-c3cccc(C(=O)O)c3)co2)cc(OC)c1OC,–
